In ChEMBL document CHEMBL3351316, “Scaffold hopping approach on the route to selective tankyrase inhibitors” (Eur J Med Chem, 2014):
Active and inactive are the calls of the source. No cut-off for these calls is given here.

Tests used:
[1] = target: T1, Protein mono-ADP-ribosyltransferase PARP12 (Homo sapiens) (UniProt Q9H0J9); experiment: Inhibition of human recombinant PARP12 at 10 uM incubated for 1 hr using NAD+, biotinylated NAD+ and activated DNA by luminescence based assay
T1 sequence (whole entry): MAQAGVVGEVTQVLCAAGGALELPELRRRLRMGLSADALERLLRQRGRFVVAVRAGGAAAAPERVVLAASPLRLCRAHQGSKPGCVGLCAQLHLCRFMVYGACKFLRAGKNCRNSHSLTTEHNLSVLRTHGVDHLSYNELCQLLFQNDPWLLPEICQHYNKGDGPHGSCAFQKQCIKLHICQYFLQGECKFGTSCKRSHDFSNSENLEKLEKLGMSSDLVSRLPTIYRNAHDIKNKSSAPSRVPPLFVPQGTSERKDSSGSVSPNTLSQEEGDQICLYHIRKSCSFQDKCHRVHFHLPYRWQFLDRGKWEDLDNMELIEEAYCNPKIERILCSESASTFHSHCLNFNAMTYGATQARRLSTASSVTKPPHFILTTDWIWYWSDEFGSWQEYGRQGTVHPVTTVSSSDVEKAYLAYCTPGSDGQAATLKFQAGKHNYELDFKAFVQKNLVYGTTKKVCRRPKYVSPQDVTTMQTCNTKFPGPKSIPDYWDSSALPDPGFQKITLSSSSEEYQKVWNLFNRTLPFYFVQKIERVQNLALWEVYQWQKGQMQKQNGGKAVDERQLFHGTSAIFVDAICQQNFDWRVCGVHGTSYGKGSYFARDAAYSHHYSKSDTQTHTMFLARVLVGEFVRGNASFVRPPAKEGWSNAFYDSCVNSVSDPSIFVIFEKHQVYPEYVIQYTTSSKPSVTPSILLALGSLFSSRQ
Procedure, shortened: (§1)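 Recombinant PARP enzyme reactions were run in duplicate for 1 h at rt on histone-coated plates in Tris·HCl pH 8.0 buffer with NAD+, biotinylated NAD+ and activated DNA. Detection used streptavidin-HRP for 30 min at rt, then a chemiluminescent developer. % inhibition = 100 − % activity, scaled between the no-compound (100%) and no-enzyme (0%) signals.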

[2] = target: T2, Protein mono-ADP-ribosyltransferase PARP3 (Homo sapiens) (UniProt Q9Y6F1); experiment: Inhibition of human recombinant PARP3 at 10 uM incubated for 1 hr using NAD+, biotinylated NAD+ and activated DNA by luminescence based assay; procedure, shortened: as §1
T2 sequence (whole entry): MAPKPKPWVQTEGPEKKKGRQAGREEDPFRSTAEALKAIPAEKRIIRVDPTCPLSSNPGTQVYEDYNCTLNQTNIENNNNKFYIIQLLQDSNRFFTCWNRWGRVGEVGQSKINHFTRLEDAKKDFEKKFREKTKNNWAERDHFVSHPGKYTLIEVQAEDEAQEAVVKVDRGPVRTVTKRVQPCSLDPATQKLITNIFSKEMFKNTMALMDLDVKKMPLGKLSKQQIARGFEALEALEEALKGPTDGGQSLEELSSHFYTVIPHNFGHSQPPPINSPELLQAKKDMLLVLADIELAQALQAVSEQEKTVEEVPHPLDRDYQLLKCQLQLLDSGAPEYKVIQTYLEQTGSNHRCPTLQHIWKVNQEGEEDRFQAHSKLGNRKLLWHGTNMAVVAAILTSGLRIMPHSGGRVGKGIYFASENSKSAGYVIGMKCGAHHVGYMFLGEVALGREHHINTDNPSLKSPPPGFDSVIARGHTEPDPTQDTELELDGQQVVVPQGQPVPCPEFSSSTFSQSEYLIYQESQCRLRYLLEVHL

[3] = target: T3, Protein mono-ADP-ribosyltransferase PARP10 (Homo sapiens) (UniProt Q53GL7); experiment: Inhibition of human recombinant PARP10 at 10 uM incubated for 1 hr using NAD+, biotinylated NAD+ and activated DNA by luminescence based assay; procedure, shortened: as §1
T3 sequence (whole entry): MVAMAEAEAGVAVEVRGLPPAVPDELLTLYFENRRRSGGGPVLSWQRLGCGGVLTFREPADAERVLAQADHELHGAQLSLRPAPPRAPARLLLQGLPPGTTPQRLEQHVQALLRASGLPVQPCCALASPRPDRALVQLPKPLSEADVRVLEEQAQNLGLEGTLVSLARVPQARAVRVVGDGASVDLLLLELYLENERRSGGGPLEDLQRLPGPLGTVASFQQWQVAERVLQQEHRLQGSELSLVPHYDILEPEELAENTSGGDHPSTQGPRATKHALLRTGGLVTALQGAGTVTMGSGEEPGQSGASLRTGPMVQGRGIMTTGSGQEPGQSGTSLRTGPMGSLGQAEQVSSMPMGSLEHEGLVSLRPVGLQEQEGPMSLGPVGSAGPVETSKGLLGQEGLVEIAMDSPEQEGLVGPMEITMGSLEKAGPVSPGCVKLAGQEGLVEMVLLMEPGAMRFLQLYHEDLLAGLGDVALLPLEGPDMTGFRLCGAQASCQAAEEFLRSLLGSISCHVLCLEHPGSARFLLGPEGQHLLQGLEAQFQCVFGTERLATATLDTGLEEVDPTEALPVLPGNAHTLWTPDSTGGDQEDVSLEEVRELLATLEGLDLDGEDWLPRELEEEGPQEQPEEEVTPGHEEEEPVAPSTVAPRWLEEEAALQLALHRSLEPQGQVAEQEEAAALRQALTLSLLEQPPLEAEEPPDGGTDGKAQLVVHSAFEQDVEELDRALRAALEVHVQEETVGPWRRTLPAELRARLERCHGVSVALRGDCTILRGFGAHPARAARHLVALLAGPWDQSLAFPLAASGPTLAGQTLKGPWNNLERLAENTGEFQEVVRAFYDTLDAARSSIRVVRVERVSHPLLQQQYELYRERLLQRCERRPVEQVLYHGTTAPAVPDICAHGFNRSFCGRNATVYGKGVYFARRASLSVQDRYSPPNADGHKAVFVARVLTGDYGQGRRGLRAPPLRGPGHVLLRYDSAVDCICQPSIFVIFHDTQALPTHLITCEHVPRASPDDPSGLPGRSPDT

[4] = tested on: DLD-1; experiment: Growth inhibition of human DLD1 cells at 1 uM to 10 uM; format: functional, cell-based
Procedure, shortened: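 DLD-1 colorectal cancer cells seeded at 5 × 10^3 in a colony growth assay. Cells were dosed daily with 1, 5 or 10 μM compound in DMSO, with DMSO alone as the negative control. After 10 days cells were fixed in 10% methanol/acetic acid, stained with 1% crystal violet and quantified by image analysis. Mean ± SEM of at least three independent experiments.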

[5] = target: Protein mono-ADP-ribosyltransferase PARP14 (Homo sapiens) (UniProt Q460N5); experiment: Inhibition of human recombinant PARP14 at 10 uM incubated for 1 hr using NAD+, biotinylated NAD+ and activated DNA by luminescence based assay; procedure, shortened: as §1
Chain of Protein mono-ADP-ribosyltransferase PARP14 (Homo sapiens) (Q460N5 whole entry): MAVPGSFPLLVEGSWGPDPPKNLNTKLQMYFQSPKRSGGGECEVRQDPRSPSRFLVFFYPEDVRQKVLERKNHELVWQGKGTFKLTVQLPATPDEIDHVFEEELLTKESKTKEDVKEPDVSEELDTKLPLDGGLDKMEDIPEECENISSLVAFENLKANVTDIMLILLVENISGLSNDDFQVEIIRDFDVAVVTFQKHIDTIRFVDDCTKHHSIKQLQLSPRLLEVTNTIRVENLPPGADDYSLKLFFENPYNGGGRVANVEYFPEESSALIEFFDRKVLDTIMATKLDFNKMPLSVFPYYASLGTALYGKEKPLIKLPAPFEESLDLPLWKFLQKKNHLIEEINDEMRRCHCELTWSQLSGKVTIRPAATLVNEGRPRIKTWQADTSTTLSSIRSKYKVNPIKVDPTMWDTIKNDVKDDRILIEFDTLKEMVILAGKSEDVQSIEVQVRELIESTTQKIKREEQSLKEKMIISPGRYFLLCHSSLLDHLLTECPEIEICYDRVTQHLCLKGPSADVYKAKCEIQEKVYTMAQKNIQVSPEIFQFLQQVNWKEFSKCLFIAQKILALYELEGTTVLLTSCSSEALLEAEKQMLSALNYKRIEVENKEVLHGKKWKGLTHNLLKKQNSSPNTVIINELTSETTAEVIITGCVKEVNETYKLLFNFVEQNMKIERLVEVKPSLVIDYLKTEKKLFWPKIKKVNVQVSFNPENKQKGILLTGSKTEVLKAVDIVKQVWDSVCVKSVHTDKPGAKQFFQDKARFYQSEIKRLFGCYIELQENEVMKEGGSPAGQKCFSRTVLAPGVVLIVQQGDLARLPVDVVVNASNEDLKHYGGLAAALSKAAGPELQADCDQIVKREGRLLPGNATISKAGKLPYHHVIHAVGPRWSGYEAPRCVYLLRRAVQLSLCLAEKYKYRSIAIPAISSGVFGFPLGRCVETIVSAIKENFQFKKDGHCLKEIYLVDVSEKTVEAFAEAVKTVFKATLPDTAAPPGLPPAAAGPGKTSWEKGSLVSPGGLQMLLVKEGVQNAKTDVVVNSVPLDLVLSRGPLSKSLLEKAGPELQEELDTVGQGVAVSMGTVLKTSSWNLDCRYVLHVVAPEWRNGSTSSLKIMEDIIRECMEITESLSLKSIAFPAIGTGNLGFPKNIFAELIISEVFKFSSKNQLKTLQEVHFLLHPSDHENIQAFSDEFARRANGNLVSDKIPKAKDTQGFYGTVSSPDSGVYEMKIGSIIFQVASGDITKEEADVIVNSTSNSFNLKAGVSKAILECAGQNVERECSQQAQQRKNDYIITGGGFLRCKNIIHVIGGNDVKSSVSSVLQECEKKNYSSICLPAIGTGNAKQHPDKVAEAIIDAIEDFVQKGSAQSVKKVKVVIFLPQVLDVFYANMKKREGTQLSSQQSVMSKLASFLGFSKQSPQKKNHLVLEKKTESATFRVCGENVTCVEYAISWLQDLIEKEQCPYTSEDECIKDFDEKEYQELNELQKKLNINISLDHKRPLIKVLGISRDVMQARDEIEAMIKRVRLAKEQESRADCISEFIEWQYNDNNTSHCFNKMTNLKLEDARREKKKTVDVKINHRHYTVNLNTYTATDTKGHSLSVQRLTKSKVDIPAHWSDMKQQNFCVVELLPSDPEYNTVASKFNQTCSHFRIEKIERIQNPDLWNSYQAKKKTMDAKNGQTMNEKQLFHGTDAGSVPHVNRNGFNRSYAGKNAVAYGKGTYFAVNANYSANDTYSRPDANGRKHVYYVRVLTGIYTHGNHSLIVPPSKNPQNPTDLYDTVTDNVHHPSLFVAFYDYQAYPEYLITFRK

[6] = target: Poly [ADP-ribose] polymerase 2 (Homo sapiens) (UniProt Q9UGN5); experiment: Inhibition of human recombinant PARP2 incubated for 1 hr using histone substrate at 1 uM by luminescence based assay; procedure, shortened: as §1
Chain of Poly [ADP-ribose] polymerase 2 (Homo sapiens) (Q9UGN5 whole entry): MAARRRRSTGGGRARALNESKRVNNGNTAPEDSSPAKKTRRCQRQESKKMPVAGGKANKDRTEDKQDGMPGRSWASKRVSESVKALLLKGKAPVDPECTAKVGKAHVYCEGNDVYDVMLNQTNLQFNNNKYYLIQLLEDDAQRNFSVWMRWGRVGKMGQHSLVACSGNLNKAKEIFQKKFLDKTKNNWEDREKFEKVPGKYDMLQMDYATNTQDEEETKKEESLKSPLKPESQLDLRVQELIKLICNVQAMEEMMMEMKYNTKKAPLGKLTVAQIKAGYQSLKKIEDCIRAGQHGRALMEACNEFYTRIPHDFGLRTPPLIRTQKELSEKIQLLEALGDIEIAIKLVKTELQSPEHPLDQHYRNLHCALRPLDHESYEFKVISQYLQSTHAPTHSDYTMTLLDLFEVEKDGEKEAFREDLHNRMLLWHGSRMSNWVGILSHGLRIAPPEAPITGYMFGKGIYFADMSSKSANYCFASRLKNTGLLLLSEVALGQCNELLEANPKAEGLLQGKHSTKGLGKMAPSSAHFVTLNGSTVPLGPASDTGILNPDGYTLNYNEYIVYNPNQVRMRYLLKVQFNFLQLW

[7] = Lipophilicity, log D of the compound at pH 7.4; format: physicochemical; conditions: buffer

CC(C)(C)c1ccc(-c2nc3c(sc4ccccc43)c(=O)[nH]2)cc1
inhibition [1]: 14%
inhibition [2]: 1%
inhibition [3]: 3%
growth inhibition (GI) [4]: Active
inhibition [5]: 0%
inhibition [6]: 4%
logD [7]: 5.16
